# APP 5'UTR act – APP 5'UTR luciferase reporter activation. activation, % at 2 µM. SH-SY5Y APP 5'UTR luciferase reporter, luminescence; zero percent = DMSO vehicle wells. AID 1276. 190,000 tested, 1% active;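 active means activation above a set limit, based on mean plus 3 SD of controls, cut at about 140% in these data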
# STAT3 blocker – inhibitors of IL-6 induced STAT3 signaling; U3A cells, IL-6 STAT3-luciferase reporter, luminescence; host cell line lacks STAT1; 190,000 tested, 0.89% active; inhibition, % at 5.5 µM;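 active means inhibition above the mean inhibition across all screened compounds plus 3 SD, cut at about 44% in these data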;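 further: 0% = DMSO only wells and 100% = 100 µM nifuroxazide control wells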
# STAT1 activator – STAT1 signaling activation; NIH 3T3 STAT1-luciferase reporter, IFN-gamma, luminescence; 100% = IFN-gamma alone, no compound; 200,000 tested, 2.6% active; activation (% of control), % at 5.5 µM;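 active means activation above the screen-wide mean activation plus 3 SD, cut at about 130% in these data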;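 further: raw ratio to IFN-gamma control signal so 100% means no change and 0% no light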
# STAT3 activator – STAT3 signaling activation | U3A cells, IL-6 STAT3-luciferase reporter, luminescence; 100% = signal with IL-6 EC80 alone | activation (% of control), % at 5.6 µM | 190,000 tested, 0.91% active;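 active means activation above the screen-wide mean of compound activation plus 3 SD, cut at about 130% in these data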;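 further: 0% = background luminescence of wells with medium and substrate only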
#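 Material: STAT3-luciferase reporter U3A cells; Probe or stimulus: IL-6 (33 ng/mL); Incubation: compound pre-incubation 1 h before IL-6, then 6 h stimulation at 37 °C; Technique: luminescence from STAT3-driven luciferase reporter; Evaluation: % activation versus median of IL-6-stimulated wells; Controls: IL-6-only high control.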
# STAT1 inh – inhibitors of IFN-gamma induced STAT1 signaling; NIH 3T3 STAT1-luciferase reporter, luminescence; inhibition, % at 5.5 µM; 200,000 tested, 0.35% active;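 active means inhibition above a set limit, the mean inhibition across all tested compounds plus 3 SD, cut at about 34% in these data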;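 further: 0% = IFN-gamma with DMSO and 100% = IFN-gamma with 300 µM nifuroxazide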
# NF-kB expr up – NF-kB expression increase, human neuronal cells. NF-kB reporter expression; active compounds read high. fold change at 12.5 µM. 190,000 tested, 1.6% active; in the data active means fold change above about 3.3
# STAT1 activ conf – STAT1 activation, confirmation assay; shares compounds with STAT1 activator; activation (% of control), % at 5.7 µM; NIH 3T3 STAT1-luciferase reporter, IFN-gamma potentiation, luminescence; 100% = IFN-gamma EC80 alone, no compound; 1,200 tested, 97% active; AID 1262;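 active means activation above a set limit carried over from the earlier primary STAT1 screen, cut at about 140% in these data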;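 further: simple ratio to median IFN-gamma plus DMSO wells so 0% means no light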
# NFkB act STAT1ct – counter-screen for STAT1 activators: NF-kappaB activation; shares compounds with STAT1 activator; HEK293T NF-kB luciferase reporter, TNF-alpha stimulated, luminescence; 100% = TNF-alpha with vehicle only; activation (% of control), % at 5.7 µM; 1,200 tested, 43% active; AID 1306;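 active means activation above the mean of solvent-only control wells plus 3 SD, set per campaign, cut at about 130% in these data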;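 further: TNF-alpha given at a submaximal dose yielding about 80% of full reporter signal; values are well signal over median control so 100% means no change and 0% no light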
# STAT3 act 2 – counter-screen for STAT1 activators: human STAT3 activation | shares compounds with STAT1 activator | U3A cells STAT3-luciferase reporter, IL-6, luminescence; cells lack STAT1; 100 = IL-6 alone, no compound effect | activation (% of control), % at 5.7 µM | 1,200 tested, 46% active | AID 1316;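 active means activation above the solvent-only control well mean plus 3 SD, set per plate batch, cut at about 110% in these data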;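 further: 0% = no luminescence and 100% = median IL-6 plus DMSO wells; higher means more STAT3 reporter activation so hits are non-selective activators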
# The depositor's hits bear a star; nt = not tested or not shown. The list is not random: actives were taken first. Their share in the collection is about 5.1%.
SMILES,APP 5'UTR act,STAT3 blocker,STAT1 activator,STAT3 activator,STAT1 inh,NF-kB expr up,STAT1 activ conf,NFkB act STAT1ct,STAT3 act 2
S=C(Nc1ccccn1)Nc1ccccc1Cl,23,3,124,102,-30,1.5,nt,nt,nt
Cc1cc(NC(=O)CCC(=O)N(c2ccc(F)cc2)C(C(=O)NC2CCCC2)c2ccc(C)o2)no1 (centres undefined),-1,-3,116,105,-19,1,nt,nt,nt
COc1ccc(CC(=O)Nc2ccc(OC)nc2)cc1,2,-6,94,111,5,1.1,nt,nt,nt
CCCn1nnc(NC(=O)c2ccc3ccccc3c2)n1,35,17,154*,92,-62,3.2,128,126,95
Cc1ccc(NC(=S)c2nc3ccccc3[nH]2)c(C)c1,133,13,169*,87,-77,3.2,191*,122,113*
C/C(=N/NC(=O)c1ccoc1C)c1cccc(NC(=O)C2CC2)c1,116,-11,159*,108,-67,1.6,110,109,100
COc1ccc(NC(=O)c2noc3c2CCCCC3)cc1,166*,18,169*,91,-78,6.7*,212*,138*,102
Cc1ccc(SCC(=O)Nc2ccc(N3CCN(c4ccccc4)CC3)c(F)c2)cc1,6,-1,103,106,-4,1.1,nt,nt,nt
O=C(c1ccccc1)c1cnc(Nc2ccccc2Cl)s1,174*,-6,162*,106,-69,7.3*,214*,135*,113*
COc1ccc(/C=C(\CC(=O)O)c2nc3ccccc3o2)cc1,76,-24,151*,120,-55,0.9,160*,136*,116*
O=C(Nc1ccc(-c2nc3ccccc3o2)cc1)c1cccnc1,45,18,166*,88,-72,2.6,185*,146*,98
COCCn1c(C)cc(C(=O)CSc2nc3ccccc3o2)c1C,177*,33,158*,74,-63,1.8,215*,121,107
COc1ncccc1-c1nnn(-c2ccc(Cl)c(Cl)c2)n1,106,nt,158*,nt,-61,4*,164*,132,101
Cc1cccc(C2NC(c3cccc(C)c3)C([N+](=O)[O-])C(C)(C)C2[N+](=O)[O-])c1 (centres undefined),15,-2,100,103,1,1,nt,nt,nt
CC(=O)Nc1cccc(-c2cn3ccccc3n2)c1,7,9,117,98,-19,1.7,nt,nt,nt
CNc1nc(-c2ccc3c(c2)CCN3C(=O)c2ccccc2F)cs1,208*,20,159*,85,-67,7.5*,215*,143*,96
Cc1ccc(/C=N/n2c(C)nnc2C)o1,18,-6,107,101,-8,1.1,nt,nt,nt
COc1ccc(N/C=C2/Sc3ccccc3NC2=O)cc1,104,-10,166*,110,-71,1.8,170*,112,107
Cc1cc(C)n(-c2ccc(C(=O)Nc3nc4ccccc4s3)cc2)n1,109,6,174*,100,-80,3.9*,225*,141*,105
COc1ccc(NC(=O)N2CCCc3ccccc32)cc1,7,9,87,94,14,1.4,nt,nt,nt
COc1ccccc1-c1cc(C(F)(F)F)nc(S(=O)(=O)CCCC(=O)NCc2ccc(F)cc2)n1,-24,13,69,92,32,1,nt,nt,nt
CCOc1ccc(-c2nnc(-c3ccncc3)o2)cc1OCC,14,-5,107,111,-8,0.84,nt,nt,nt
Cc1cccc(NC(=S)N2CCN(c3ccc(F)cc3)CC2)c1,0,17,91,88,7,0.89,nt,nt,nt
COc1ccc(-c2noc(-c3ccco3)n2)cc1OC,124,-4,152*,108,-57,5.7*,202*,137*,119*
CSc1nc(-c2ccccc2)c(C#N)c(=O)n1C,7,6,102,100,-3,1.1,nt,nt,nt
SMILES,APP 5'UTR act,STAT3 blocker,STAT1 activator,STAT3 activator,STAT1 inh,NF-kB expr up,STAT1 activ conf,NFkB act STAT1ct,STAT3 act 2
CC(C)(C)OC(=O)N/N=C\C=C\c1ccc2c(c1)OCO2,nt,-3,158*,103,-66,1.1,185*,130,111*
O=C(Nc1ncc(Cc2ccccc2)s1)C1COc2ccccc2O1 (centres undefined),164*,6,184*,98,-92,3.2,192*,132,114*
Cc1cc(C)c(NC(=O)COC(=O)/C=C/c2cccs2)c(C)c1,27,1,94,99,7,1.1,nt,nt,nt
CCCCOc1ccc(C(=O)NC)cc1,nt,5,100,99,-2,1.7,nt,nt,nt
CCc1ccc(-c2cn3c(n2)SCC3)cc1,100,26,154*,79,-56,7.2*,200*,130,96
COC(=O)CC(c1ccc(OC)c(OC)c1)c1ccc(OC)c(OC)c1,14,7,97,98,0,1.1,nt,nt,nt
CCOC(=O)C(NCCc1ccccc1F)(NC(=O)CC)C(F)(F)F (centres undefined),-21,-5,100,102,0,1.1,nt,nt,nt
NS(=O)(=O)c1ccc(N/N=C/c2ccc3c(c2)OCO3)c([N+](=O)[O-])c1,9,8,115,100,-17,1.3,nt,nt,nt
O=C(CN1C2=NCCN2c2ccccc21)c1ccc(Br)s1,8,2,97,100,3,1.2,nt,nt,nt
O=C(COC(=O)CCc1ccc(S(=O)(=O)N2CCOCC2)cc1)NC1CCCCCC1,-8,-15,97,110,4,1,nt,nt,nt
c1csc(C2=NNC(=NC3CCCCC3)SC2)c1,137*,1,155*,107,-58,2.5,168*,119,109
CC(C)N(Cc1ccccc1)C(=O)COC(=O)c1ccc2c(c1)OCCO2,4,-3,98,104,0,0.85,nt,nt,nt
O=C(Cc1cccs1)Nc1cccc(-c2nc3cc4ccccc4cc3[nH]2)c1,195*,9,197*,100,-107,4.8*,270*,158*,106
O=C(COc1ncnc2sccc12)Nc1ccc(F)cc1F,-5,3,100,98,1,1.3,nt,nt,nt
c1ccc(CNc2ccc3ccccc3n2)nc1,162*,28,153*,81,-56,4.7*,200*,107,92
C=CCNc1ncnc2c1cnn2-c1ccc(OC)cc1,148*,36,178*,71,-85,4.5*,234*,126,108
Cc1c(-c2nc(N)nc(Nc3ccccc3F)n2)oc2ccccc12,176*,-12,198*,113,-105,5.8*,232*,141*,114*
